Measured values as given in ChEMBL document CHEMBL2034857, “Discovery of the macrocycle (9E)-15-(2-(pyrrolidin-1-yl)ethoxy)-7,12,25-trioxa-19,21,24-triaza-tetracyclo[18.3.1.1(2,5).1(14,18)]hexacosa-1(24),2,4,9,14(26),15,17,20,22-nonaene (SB1578), a potent inhibitor of janus kinase 2/fms-like tyrosine kinase-3 (JAK2/FLT3) for the treatment of rheumatoid …” (J Med Chem, 2012).

How the values were obtained:
Cytochrome P450 1A2 = target: T1, Cytochrome P450 1A2 (Homo sapiens, UniProt P05177); assay: Induction of CYP1A2 in human liver microsomes; format: ADME, Microsome
T1 sequence (P05177 whole entry): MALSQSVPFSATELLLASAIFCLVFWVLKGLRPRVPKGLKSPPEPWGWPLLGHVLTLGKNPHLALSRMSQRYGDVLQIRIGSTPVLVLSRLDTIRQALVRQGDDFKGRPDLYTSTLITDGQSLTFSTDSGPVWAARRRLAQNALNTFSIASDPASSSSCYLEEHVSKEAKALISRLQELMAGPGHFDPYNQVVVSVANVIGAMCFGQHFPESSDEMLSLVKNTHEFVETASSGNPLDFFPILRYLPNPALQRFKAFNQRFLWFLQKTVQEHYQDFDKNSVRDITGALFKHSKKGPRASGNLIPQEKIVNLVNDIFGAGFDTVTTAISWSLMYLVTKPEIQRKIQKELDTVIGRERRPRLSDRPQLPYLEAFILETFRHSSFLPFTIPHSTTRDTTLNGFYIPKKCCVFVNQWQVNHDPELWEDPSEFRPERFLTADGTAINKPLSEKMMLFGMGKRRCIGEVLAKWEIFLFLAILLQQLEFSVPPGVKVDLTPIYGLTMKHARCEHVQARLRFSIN

[1] = Oral bioavailability in Wistar rat at 50 mg/kg; format: ADME, organism-based; details: in vivo
Outline: (§1)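 Single oral gavage at 50 (mouse, rat), 5 (dog) or 20 (monkey) mg/kg; rodents and monkeys received suspensions in 0.5% methylcellulose/0.1% Tween 80, dogs gelatin capsules. Serial blood taken 0–24 h into K3EDTA, plasma stored at −70 °C. Parameters estimated by noncompartmental analysis, n = 3 per species (mouse values from mean concentration–time data, 3 mice per time point).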

[2] = AUC (0 to infinity) in beagle dog at 5 mg/kg, po; format: ADME, organism-based, Canis lupus familiaris; parameters: time infinity, dose 5 mg/kg, route oral; details: plasma; outline: as §1
[3] = Half life in rhesus monkey live microsomes at 5 uM; format: ADME, Macaca mulatta; details: liver microsomes
Outline: (§2)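 Compound at 5 μM with human, mouse or dog microsomes at 0.87 mg/mL, or rat and monkey microsomes at 1 mg/mL, in 50 mM potassium phosphate pH 7.4 with NADPH regenerating system at 37 °C.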

[4] = AUC (0 to infinity) in Wistar rat at 50 mg/kg, po; format: ADME, organism-based; parameters: dose 50 mg/kg, route oral, time infinity; details: plasma; outline: as §1
[5] = Cmax in Wistar rat at 50 mg/kg, po; format: ADME, organism-based; parameters: dose 50 mg/kg, route oral; details: in vivo; outline: as §1
Cytochrome P450 2D6 [6] = target: T2, Cytochrome P450 2D6 (Homo sapiens, UniProt P10635); assay: Inhibition of CYP2D6 in human liver microsomes using dextromethorphan as substrate by LC-MS/MS analysis; format: ADME, Microsome
T2 sequence (P10635 whole entry): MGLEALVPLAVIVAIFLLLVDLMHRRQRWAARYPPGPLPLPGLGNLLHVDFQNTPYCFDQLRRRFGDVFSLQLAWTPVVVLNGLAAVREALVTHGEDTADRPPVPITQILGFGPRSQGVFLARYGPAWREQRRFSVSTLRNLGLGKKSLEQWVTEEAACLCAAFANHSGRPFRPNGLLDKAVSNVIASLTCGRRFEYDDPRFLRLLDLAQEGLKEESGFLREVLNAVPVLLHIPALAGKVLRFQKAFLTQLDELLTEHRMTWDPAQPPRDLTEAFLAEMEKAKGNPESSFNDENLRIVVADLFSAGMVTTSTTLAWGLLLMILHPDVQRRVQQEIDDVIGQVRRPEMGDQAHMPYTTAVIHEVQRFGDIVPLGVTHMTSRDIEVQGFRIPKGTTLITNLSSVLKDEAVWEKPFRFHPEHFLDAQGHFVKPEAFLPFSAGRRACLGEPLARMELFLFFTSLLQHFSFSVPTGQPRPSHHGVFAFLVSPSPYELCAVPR

[7] = Cmax in rhesus monkey at 20 mg/kg, po; format: ADME, organism-based, Macaca mulatta; parameters: dose 20 mg/kg, route oral; details: in vivo; outline: as §1
Cytochrome P450 2D6 [8] = target: T2, Cytochrome P450 2D6; assay: Inhibition of CYP2D6 in human liver microsomes using dextromethorphan as substrate by fluorescence detection assay; format: ADME, Microsome
Outline: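 Seven-point concentration series (0.001, 0.01, 0.1, 1.0, 5, 10 and 25 μM) incubated with human liver microsomes. IC50 is the concentration giving 50% inhibition, calculated from the decrease in metabolite formation relative to vehicle control.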

[9] = Cmax in BALB/c nude mouse at 50 mg/kg, po; format: ADME, organism-based; parameters: dose 50 mg/kg, route oral; details: in vivo; outline: as §1
[10] = Thermodynamic solubility of the compound at pH 7; format: physicochemical; details: buffer, read-out: Therm_solubility
Outline: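 The citrate salt (~5 mg) was made up at 5 mg/mL in pH-buffered solution, in triplicate. It was shaken 24 h at 600 rpm at room temperature, filtered (0.4 μm) and the final pH recorded. The filtrate was diluted in acetonitrile/water (1:1), centrifuged and quantified by HPLC-UV. Two determinations were made on two different batches.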

[11] = target: Voltage-gated inwardly rectifying potassium channel KCNH2 (Homo sapiens, UniProt Q12809); assay: Displacement of dofetilide from human ERG
Sequence of Voltage-gated inwardly rectifying potassium channel KCNH2 (Q12809 whole entry): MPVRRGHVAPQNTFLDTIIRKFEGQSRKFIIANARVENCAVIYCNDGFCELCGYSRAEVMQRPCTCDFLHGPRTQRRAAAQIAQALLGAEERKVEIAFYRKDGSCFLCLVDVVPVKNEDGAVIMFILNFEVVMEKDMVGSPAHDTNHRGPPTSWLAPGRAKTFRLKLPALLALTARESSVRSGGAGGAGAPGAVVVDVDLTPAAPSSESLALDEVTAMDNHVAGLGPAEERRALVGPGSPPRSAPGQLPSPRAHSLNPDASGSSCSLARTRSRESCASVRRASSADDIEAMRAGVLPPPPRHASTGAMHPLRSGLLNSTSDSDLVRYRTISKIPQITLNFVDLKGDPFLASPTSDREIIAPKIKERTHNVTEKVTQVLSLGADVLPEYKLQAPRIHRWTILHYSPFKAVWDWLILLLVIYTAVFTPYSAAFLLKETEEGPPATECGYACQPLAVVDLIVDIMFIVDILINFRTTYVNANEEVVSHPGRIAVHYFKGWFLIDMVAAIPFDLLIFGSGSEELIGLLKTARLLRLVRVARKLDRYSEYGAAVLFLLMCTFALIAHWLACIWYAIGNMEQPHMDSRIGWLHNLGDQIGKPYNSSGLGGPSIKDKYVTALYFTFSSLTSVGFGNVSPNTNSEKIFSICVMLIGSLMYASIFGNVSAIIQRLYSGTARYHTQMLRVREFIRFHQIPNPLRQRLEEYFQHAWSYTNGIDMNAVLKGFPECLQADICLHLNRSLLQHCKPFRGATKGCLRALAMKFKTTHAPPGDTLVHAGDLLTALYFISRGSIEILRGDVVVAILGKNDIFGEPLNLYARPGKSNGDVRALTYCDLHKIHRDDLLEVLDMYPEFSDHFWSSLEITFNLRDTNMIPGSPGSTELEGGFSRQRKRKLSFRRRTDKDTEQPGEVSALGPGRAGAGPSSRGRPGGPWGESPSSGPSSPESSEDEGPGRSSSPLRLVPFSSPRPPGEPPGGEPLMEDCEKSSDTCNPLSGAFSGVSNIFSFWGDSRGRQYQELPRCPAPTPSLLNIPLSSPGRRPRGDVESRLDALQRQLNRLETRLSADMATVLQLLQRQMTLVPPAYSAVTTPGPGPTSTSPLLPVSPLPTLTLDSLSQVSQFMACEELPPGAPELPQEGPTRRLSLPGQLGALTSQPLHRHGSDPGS

[12] = Kinetic solubility in PBS buffer at pH 7; format: physicochemical; details: read-out: Kinetic_solubility
[13] = Terminal half life in rhesus monkey at 20 mg/kg, po; format: ADME, organism-based, Macaca mulatta; parameters: dose 20 mg/kg, route oral; details: in vivo, read-out: beta t1/2 (converted)
Outline: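 Single oral dose by gavage as suspension in 0.5% methylcellulose/0.1% Tween 80 (mouse, rat, monkey) or in gelatin capsules (dog). Serial blood samples taken from 0 to 24 h into K3EDTA tubes; plasma stored at −70 °C until analysis. Parameters derived by noncompartmental methods. Rat, dog and monkey n = 3; mouse values estimated from mean concentration-time data, n = 3 mice per time point.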

BaF3 = assay: Antiproliferative activity against mouse BAF3 cells expressing JAK2 V617F mutant after 48 hrs by luciferase reporter gene assay; format: functional; details: BaF3, 48 h
[14] = Oral bioavailability in BALB/c nude mouse at 50 mg/kg; format: ADME, organism-based; details: in vivo; outline: as §1
[15] = target: Non-receptor tyrosine-protein kinase TYK2 (Homo sapiens, UniProt P29597); assay: Inhibition of TYK2
Sequence of Non-receptor tyrosine-protein kinase TYK2 (P29597 whole entry): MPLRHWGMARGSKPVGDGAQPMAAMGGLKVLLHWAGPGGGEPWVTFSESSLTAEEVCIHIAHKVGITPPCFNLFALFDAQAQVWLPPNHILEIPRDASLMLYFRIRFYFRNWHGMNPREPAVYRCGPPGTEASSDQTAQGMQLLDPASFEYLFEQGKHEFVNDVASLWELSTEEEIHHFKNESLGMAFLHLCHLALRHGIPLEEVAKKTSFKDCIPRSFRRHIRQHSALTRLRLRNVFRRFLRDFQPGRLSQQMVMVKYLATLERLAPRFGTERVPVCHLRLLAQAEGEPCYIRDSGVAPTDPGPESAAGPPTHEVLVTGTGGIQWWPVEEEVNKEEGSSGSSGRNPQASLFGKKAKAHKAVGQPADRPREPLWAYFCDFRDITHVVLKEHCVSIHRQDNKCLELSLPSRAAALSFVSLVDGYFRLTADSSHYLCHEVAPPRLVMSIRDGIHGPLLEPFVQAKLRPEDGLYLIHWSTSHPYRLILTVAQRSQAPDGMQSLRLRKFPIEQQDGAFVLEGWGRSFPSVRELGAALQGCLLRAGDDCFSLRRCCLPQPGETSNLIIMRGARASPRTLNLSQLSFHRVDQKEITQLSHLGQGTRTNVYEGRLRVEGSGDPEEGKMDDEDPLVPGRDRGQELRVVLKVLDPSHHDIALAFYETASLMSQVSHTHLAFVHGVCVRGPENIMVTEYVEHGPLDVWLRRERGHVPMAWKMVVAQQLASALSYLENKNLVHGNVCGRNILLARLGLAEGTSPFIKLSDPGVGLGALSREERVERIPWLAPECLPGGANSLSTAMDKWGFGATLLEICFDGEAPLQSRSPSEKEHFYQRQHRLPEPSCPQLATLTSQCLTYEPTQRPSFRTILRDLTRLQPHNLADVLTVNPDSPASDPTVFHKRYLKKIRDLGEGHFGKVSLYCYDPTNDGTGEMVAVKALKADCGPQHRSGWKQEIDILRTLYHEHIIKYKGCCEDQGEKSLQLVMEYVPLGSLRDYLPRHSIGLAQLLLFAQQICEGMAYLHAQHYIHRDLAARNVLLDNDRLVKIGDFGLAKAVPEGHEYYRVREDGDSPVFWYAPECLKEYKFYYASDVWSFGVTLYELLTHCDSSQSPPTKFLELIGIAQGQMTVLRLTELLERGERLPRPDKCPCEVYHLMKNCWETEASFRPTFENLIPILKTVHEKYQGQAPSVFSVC

[16] = AUC (0 to infinity) in BALB/c nude mouse at 50 mg/kg, po; format: ADME, organism-based; parameters: time infinity, dose 50 mg/kg, route oral; details: plasma; outline: as §1
[17] = Half life in dog liver microsomes at 5 uM; format: ADME, Canis lupus familiaris, Microsome; outline: as §2
Cytochrome P450 2C9 = Cytochrome P450 2C9 (Homo sapiens, UniProt P11712); assay: Inhibition of CYP2C9 in human liver microsomes using diclofenac as substrate by LC-MS/MS analysis; format: ADME, Microsome
Sequence of Cytochrome P450 2C9 (P11712 whole entry): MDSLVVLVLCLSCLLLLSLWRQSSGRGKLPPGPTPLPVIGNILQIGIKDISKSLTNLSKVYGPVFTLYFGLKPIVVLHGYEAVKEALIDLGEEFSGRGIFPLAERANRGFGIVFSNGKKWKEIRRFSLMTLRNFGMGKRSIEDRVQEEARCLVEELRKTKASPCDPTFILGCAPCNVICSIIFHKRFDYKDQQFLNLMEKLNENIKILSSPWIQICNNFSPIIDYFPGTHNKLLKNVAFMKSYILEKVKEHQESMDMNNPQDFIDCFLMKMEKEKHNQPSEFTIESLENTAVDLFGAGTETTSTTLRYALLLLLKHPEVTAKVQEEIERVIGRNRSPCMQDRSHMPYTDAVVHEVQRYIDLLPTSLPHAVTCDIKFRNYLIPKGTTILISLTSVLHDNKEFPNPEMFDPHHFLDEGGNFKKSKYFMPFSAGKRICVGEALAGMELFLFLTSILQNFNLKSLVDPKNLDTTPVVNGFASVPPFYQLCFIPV

[18] = Half life in mouse liver microsomes at 5 uM; format: ADME, Microsome; outline: as §2
[19] = Cmax in beagle dog at 5 mg/kg, po; format: ADME, organism-based, Canis lupus familiaris; parameters: dose 5 mg/kg, route oral; details: in vivo; outline: as §1
[20] = Apparent permeability from apical to basal side of human Caco2 cells at 10 uM after 120 mins by LC-MS/MS analysis; format: ADME, cell-based; details: Caco-2
Outline: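 Caco-2 monolayers (passage 40–60) seeded at 1 × 10⁵ cells/cm² and used on day 20; 10 μM compound (1% DMSO final) in HBSS pH 7.4 with 25 mM HEPES and 4.45 mM glucose, 120 min at 37 °C, 5% CO2. Both directions run in duplicate, quantified by LC-MS/MS; lucifer yellow checks monolayer integrity.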

[21] = Oral bioavailability in beagle dog at 5 mg/kg; format: ADME, organism-based, Canis lupus familiaris; details: in vivo; outline: as §1
[22] = AUC (0 to infinity) in rhesus monkey at 20 mg/kg, po; format: ADME, organism-based, Macaca mulatta; parameters: time infinity, dose 20 mg/kg, route oral; details: plasma; outline: as §1

With `C1=C2COC/C=C/COCc3cc(ccc3OCCN3CCCC3)Nc3nccc(n3)C(=C1)O2` (mixture of isomers) [CT-1578] the Activity (Cytochrome P450 1A2) was “Not Active”, the bioavailability [1] was 6% and the AUC(0-inf) [2] was 96 ng·h/mL. It also gave a half-life at 5 µM [3] of 23 min, an AUC(0-inf) [4] of 1500 ng·h/mL and a Cmax [5] of 231 ng/mL. The IC50 (Cytochrome P450 2D6 [6]) was > 10 µM, the Cmax [7] was 1980 ng/mL and the IC50 (Cytochrome P450 2D6 [8]) was > 10 µM. The Cmax [9] was 1230 ng/mL, the solubility thermodynamic [10] was 880 µg/mL and the IC50 [11] was > 10 µM. For the same compound, the solubility kinetic [12] was > 250 µg/mL, the half-life [13] was 66 min and the GI50 (BaF3) was 250 nM. The bioavailability [14] was 34%, the IC50 [15] was 230 nM and the AUC(0-inf) [16] was 2020 ng·h/mL. The half-life at 5 µM [17] was > 60 min, the IC50 (Cytochrome P450 2C9) was > 10 µM and the half-life at 5 µM [18] was > 60 min. The Cmax [19] was 27 ng/mL, the Papp A→B at 2 h, 10 µM [20] was 24.8 ×10⁻⁶ cm/s and the bioavailability [21] was 6%. It also gave an AUC(0-inf) [22] of 7590 ng·h/mL.
